Article PMC11344153 (Scientific Reports, 2024)

Legend:
[1] = tested on: N-terminal peptide of GPIHBP1; assay: SPR binding to immobilized N-terminal peptide of GPIHBP1; set-up: species or system human; details: even at concentrations of 1 μM, 25 °C, 20 mM HEPES pH 7.4, 0.15 M NaCl
Procedure, shortened: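 Biacore SPR with 578 RU of biotinylated N-terminal GPIHBP1 peptide captured on the sensor (148.5 fmol/mm2). Analytes were tenfold-diluted pooled nonfasting human plasma, tenfold-diluted lipoprotein-deficient plasma (± 20, 40 or 80 nM purified bovine LPL) or isolated heparin-binding proteins (antithrombin III, protamine, FGF-2). Flow was 20 µl/min at 25 °C in 20 mM HEPES pH 7.4, 0.15 M NaCl.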

LPL = target: T1, LPL (Bos taurus, UniProt P11151); assay type: binding, bovine; details: fluorescence anisotropy, 10 IU/ml heparin in phosphate buffer
T1 sequence (P11151 29-478): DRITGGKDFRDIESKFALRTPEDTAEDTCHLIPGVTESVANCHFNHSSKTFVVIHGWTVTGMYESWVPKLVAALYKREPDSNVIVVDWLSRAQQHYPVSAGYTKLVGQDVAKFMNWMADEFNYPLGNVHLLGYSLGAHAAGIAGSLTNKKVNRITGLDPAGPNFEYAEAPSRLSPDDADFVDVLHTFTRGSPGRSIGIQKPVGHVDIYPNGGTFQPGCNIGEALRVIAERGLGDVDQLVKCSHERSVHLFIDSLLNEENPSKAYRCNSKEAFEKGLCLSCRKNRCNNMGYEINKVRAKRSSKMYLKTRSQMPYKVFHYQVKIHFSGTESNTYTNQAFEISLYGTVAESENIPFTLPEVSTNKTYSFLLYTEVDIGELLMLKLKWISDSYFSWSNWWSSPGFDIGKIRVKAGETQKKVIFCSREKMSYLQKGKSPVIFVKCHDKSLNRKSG
Procedure, shortened: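 N-terminal GPIHBP1 peptide labeled at cysteine with DyLight 488 maleimide, 100 nM, mixed with increasing LPL concentrations in 20 mM phosphate, pH 7.4, 0.15 M NaCl plus 10 IU/ml heparin. Excitation 493 nm, emission 518 nm, with emission polarizer parallel and perpendicular to vertical excitation. Anisotropy change versus LPL concentration fitted to a 1:1 binding model for KD.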

| binding to the immobilized N-terminal domain of GPIHBP1 [1] | effect on the interaction between LPL and the N-terminal domain of GPIHBP1 (LPL) | Substance |
| --- | --- | --- |
| no binding | – | FGF-2: heparin binding protein, ICN Biomedicals |
| no binding | – | antithrombin III |
| – | completely blocked the interaction | heparin |
| no binding | – | protamine |
